Nine compounds from ChEMBL document CHEMBL1154688, “Selective Kv1.5 blockers: development of (R)-1-(methylsulfonylamino)-3-[2-(4-methoxyphenyl)ethyl]-4-(4-methoxyphenyl)-2-imidazolidinone (KVI-020/WYE-160020) as a potential treatment for atrial arrhythmia” (J Med Chem, 2009) can be followed below.

One data set deals with CYP3A4 (Homo sapiens, UniProt P08684). The experiment in a line: Inhibition of CYP3A4 at 3 uM by fluorescent method. The format is ADME. In a few lines:
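CYP3A4 inhibition measured by a fluorescent method.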

Data set [1] concerns the target Voltage-gated inwardly rectifying potassium channel KCNH2 (Homo sapiens, UniProt Q12809). The experiment in a line: Inhibition of human ERG by patch-clamp technique.
Data set [2] in a line: Aqueous solubility at pH 7.4 by direct UV method. The settings on record: aqueous medium. The format is physicochemical. In a few lines:
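Solubility measured in pH 7.4 buffer with direct UV read-out.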

For data set [3], the target named is Potassium voltage-gated channel subfamily A member 5 (Homo sapiens, UniProt P22460). The experiment in a line: Inhibition of human Kv1.5 expressed in CHO cells by patch-clamp technique. The format is cell-based. In short, it runs like this: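 Human Kv1.5 stably expressed in CHO cells. IC50 was determined by automated patch clamp on the IonWorks platform.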
Potassium voltage-gated channel subfamily A member 5, sequence (P22460 whole entry): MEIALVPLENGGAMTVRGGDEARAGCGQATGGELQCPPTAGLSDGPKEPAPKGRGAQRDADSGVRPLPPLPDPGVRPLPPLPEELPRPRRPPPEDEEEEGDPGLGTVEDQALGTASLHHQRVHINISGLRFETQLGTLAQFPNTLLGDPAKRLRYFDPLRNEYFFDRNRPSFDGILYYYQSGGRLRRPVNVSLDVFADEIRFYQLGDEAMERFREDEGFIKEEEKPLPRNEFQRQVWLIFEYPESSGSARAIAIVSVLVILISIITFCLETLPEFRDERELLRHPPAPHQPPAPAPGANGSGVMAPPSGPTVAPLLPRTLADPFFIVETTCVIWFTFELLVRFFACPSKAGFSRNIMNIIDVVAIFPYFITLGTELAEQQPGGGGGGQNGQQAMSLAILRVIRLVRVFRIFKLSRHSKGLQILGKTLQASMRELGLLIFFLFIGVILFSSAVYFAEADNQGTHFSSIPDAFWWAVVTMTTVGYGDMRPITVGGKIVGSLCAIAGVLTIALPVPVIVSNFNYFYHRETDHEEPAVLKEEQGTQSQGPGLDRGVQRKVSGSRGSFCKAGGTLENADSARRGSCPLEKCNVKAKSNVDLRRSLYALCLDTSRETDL

Data set [4] is described as follows: Metabolic stability in human liver microsomes assessed as half life. The format is ADME, Microsome. In a few lines:
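Test compound at 1 μM incubated with 1 mg/mL male beagle dog or male human liver microsomal protein. Half-life was determined from compound loss.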

Structures are written as SMILES. Converted amounts (≈) assume the structure as drawn.

Voltage-gated inwardly rectifying potassium channel KCNH2, sequence (Q12809 whole entry): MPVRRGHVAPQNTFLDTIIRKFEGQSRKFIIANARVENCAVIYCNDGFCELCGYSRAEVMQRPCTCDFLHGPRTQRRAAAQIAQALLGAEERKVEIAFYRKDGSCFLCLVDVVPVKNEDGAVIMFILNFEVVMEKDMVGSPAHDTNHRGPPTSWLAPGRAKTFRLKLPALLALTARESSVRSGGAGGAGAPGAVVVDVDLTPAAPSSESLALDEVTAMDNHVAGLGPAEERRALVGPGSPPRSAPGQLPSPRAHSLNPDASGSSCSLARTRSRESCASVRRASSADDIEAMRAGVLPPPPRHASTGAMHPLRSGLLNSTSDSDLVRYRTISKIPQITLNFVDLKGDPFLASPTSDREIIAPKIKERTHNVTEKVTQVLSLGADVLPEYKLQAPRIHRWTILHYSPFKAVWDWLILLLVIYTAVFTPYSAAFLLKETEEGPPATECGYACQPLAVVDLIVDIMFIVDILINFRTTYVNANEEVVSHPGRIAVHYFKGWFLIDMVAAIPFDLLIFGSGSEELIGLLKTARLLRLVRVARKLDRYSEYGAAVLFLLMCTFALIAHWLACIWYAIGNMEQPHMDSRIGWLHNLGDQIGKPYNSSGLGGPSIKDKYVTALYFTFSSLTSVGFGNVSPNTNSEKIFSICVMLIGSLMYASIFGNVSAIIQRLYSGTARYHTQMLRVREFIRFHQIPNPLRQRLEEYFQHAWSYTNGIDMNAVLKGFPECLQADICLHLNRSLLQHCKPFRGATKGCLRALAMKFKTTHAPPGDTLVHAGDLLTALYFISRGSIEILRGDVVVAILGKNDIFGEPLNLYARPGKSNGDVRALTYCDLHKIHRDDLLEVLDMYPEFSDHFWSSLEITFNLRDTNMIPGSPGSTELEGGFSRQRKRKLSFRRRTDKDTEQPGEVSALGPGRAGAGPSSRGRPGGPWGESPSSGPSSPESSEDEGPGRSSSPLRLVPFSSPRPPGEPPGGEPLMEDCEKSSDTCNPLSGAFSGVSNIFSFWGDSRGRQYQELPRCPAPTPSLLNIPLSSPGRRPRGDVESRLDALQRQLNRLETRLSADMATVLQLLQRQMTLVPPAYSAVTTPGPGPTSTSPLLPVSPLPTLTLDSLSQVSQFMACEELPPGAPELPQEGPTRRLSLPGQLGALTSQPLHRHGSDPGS
CYP3A4, sequence (P08684 whole entry): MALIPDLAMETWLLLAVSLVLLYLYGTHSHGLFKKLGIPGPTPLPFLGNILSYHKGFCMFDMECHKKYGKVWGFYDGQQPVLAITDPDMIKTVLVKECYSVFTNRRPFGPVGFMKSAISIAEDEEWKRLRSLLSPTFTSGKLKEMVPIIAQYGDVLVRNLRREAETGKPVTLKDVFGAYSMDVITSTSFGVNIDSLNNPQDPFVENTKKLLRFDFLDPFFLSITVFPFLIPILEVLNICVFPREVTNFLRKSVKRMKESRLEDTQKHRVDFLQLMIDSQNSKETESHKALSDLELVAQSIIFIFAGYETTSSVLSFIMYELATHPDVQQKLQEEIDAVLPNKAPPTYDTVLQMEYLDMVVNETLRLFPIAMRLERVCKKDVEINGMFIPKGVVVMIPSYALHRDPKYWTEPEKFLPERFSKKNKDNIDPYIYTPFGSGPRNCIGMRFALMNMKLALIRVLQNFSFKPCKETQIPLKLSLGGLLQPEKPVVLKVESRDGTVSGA

For `COc1ccc(CCN2C(=O)N(NS(C)(=O)=O)CC2c2ccc(C(F)(F)F)cc2)cc1` (stereo not drawn), testing at 3 µM on CYP3A4 gave an inhibition of 67%. Besides, the figures for the IC50 in data set [1] and in data set [3] were 9.1 µM and 0.25 µM, respectively. The compound also displayed a solubility in data set [2] of 13 µg/mL (≈ 28.4 µM). Further, the half-life in data set [4] came out at 30 min.

As to `COc1ccc(CCN2C(=O)N(NS(C)(=O)=O)CC2c2ccc(OC(C)C)cc2)cc1` (stereo not drawn), at 3 µM the inhibition at CYP3A4 was 53%. Also, the IC50 in data set [1] was 17 µM; in data set [3] it was 0.24 µM. Further, the solubility in data set [2] amounted to 26 µg/mL (≈ 58.1 µM). The half-life in data set [4] is 30 min.

As to `COCCOc1ccc(C2CN(NS(C)(=O)=O)C(=O)N2CCc2ccc(OC)cc2)cc1` (stereo not drawn), the inhibition at 3 µM against CYP3A4 came out at 50%. Further, the solubility in data set [2] was 100 µg/mL (≈ 216 µM). The same compound came in with an IC50 in data set [3] of 7.45 µM. The half-life in data set [4] was 30 min.

As for `COc1ccc(CCN2C(=O)N(NS(C)(=O)=O)CC2c2ccc(C)cc2)cc1` (stereo not drawn), the inhibition at 3 µM against CYP3A4 was determined as 58%. For the same compound, the IC50 amounted to 11.2 µM in data set [1] and 0.24 µM in data set [3]. This compound displayed a solubility in data set [2] of 42 µg/mL (≈ 104 µM). Moreover, the half-life in data set [4] was determined as 18 min.

At CYP3A4, `COc1ccc([C@H]2CN(NS(C)(=O)=O)C(=O)N2CCc2ccc(OC(F)(F)F)cc2)cc1` registered an inhibition at 3 µM of 53%. Besides, the IC50 in data set [1] worked out at 5.6 µM; in data set [3], 0.52 µM. In data set [2], this compound displayed a solubility of 4 µg/mL (≈ 8.45 µM). Besides, the half-life in data set [4] worked out at 15 min.

Turning to `COc1ccc(CCN2C(=O)N(NS(C)(=O)=O)CC2c2ccc(C3CC3)cc2)cc1` (stereo not drawn), the inhibition at 3 µM against CYP3A4 is 78%. Also, the IC50 in data set [1] turned out to be 8.4 µM; in data set [3] it was 0.16 µM. This compound also came in with a solubility in data set [2] of 1 µg/mL (≈ 2.33 µM). The half-life in data set [4] was found to be 30 min.

In turn, `COc1ccc(CCCN2C(=O)N(NS(C)(=O)=O)C[C@@H]2c2ccc(OC)cc2)cc1` showed an inhibition at 3 µM against CYP3A4 of 84%. The results for the IC50 in data set [1] and in data set [3] were 14.1 µM and 0.1 µM, respectively. For the same compound, the solubility in data set [2] came out at 18 µg/mL (≈ 41.5 µM). The half-life in data set [4] came to 29 min.

As for `COc1ccc(CCN2C(=O)N(NS(C)(=O)=O)CC2c2ccc(Cl)cc2)cc1` (stereo not drawn), at CYP3A4, the inhibition at 3 µM came out at 27%. In data set [2], this compound yielded a solubility of 4 µg/mL (≈ 9.44 µM). This compound also registered an IC50 in data set [3] of 0.2 µM. In data set [4], the half-life is 30 min.

Take `COc1ccc(CCN2C(=O)N(NS(C)(=O)=O)CC2c2ccc(C)c(C)c2)cc1` (stereo not drawn): 3 µM produced 77% inhibition against CYP3A4. In addition, the IC50 in data set [1] was 15.8 µM; in data set [3], 0.61 µM. Further, the solubility in data set [2] worked out at 17 µg/mL (≈ 40.7 µM). The half-life in data set [4] was determined as 13 min.
